The values that follow come from ChEMBL document CHEMBL4190193, “Stachybotrysins A-G, Phenylspirodrimane Derivatives from the Fungus Stachybotrys chartarum” (J Nat Prod, 2017).

The test system of assay [1] is Human immunodeficiency virus 1. The experiment in a line: Antiviral activity against VSV-G pseudotyped HIV1 infected in human SupT1 cells after 48 hrs by firefly luciferase reporter gene assay. The conditions noted are these: Human immunodeficiency virus 1, SUP-T1, 48 h. The assay is classed as functional, organism-based. A digest of the protocol:
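293T cells (2 × 105) cotransfected with 0.6 μg pNL-Luc-E−-Vpu− and 0.4 μg pHIT/G. Supernatant harvested at 48 h, 0.45 μm filtered, capsid p24 quantified by antigen-capture ELISA. SupT1 cells infected at MOI 1, 37 °C, 48 h, with compound at several concentrations, each in triplicate. Efavirenz as control. Inhibition measured by firefly luciferase; IC50 calculated from it.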
On the technique in general: Reporter assays use an easily measured gene product as a stand-in for the process of interest.

Another assay relates to Influenza A virus. Briefly: Antiviral activity against VSV-G pseudotyped Influenza A virus infected in human SupT1 cells after 48 hrs by firefly luciferase reporter gene assay. The assay is classed as functional, organism-based. Particulars: SUP-T1, 48 h.
The next assay concerns HepG2. Briefly: Cytotoxicity against human HepG2 cells assessed as reduction in cell viability after 96 hrs by MTT assay. It is filed as cell-based. The conditions noted are these: HepG2, 96 h. The method in brief:
(§1)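 MTT assay. Cells were grown in RPMI 1640 with 10% FBS, penicillin and streptomycin at 37 °C under 5% CO2, then seeded at 1200 cells/well. Compounds were added after 24 h at 10−4 to 10−8 M (five concentrations, final DMSO 0.1% v/v) and incubated 96 h. Absorbance was read at 570 nm. Paclitaxel was the positive control, with triplicates per concentration; IC50 was calculated from these.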
On the technique in general: Formazan colour is commonly taken as a measure of viable cells.

The next assay has as its system BGC-823. The experiment in a line: Cytotoxicity against human BGC823 cells assessed as reduction in cell viability after 96 hrs by MTT assay. The assay is classed as cell-based. The conditions noted are these: BGC-823, 96 h. A digest of the protocol:
as §1

The subject of the next assay is NCI-H460. Briefly: Cytotoxicity against human NCI-H460 cells assessed as reduction in cell viability after 96 hrs by MTT assay. It is filed as cell-based. The conditions noted are these: NCI-H460, 96 h. The method in brief:
as §1

pIC50: −log10 of the molar value.

As to `CC(=O)O[C@@H]1CC[C@@]2(C)[C@@H](CC[C@@H](C)[C@]23Cc2c(O)cc(C)c(C=O)c2O3)C1(C)C`, the pIC50 in assay [1] is 4.69 to 4.81; in the assay on Influenza A virus, 4.63 to 4.91; in the assay on HepG2 it was 4.61.

`Cc1cc(O)c2c(c1C=O)O[C@]1(C2)[C@H](C)CC[C@H]2C(C)(C)[C@H](O)CC[C@@]21C`: the pIC50 with BGC-823 was 4.66; in assay [1] it was 4.69 to 4.81; in the assay with HepG2 it was 4.74; in the assay with NCI-H460, 4.80.

`CC(=O)O[C@H]1C(=O)[C@@]2(C)[C@H]([C@H](OC(=O)c3ccccc3)[C@]3(O)C[C@H](OC(=O)[C@H](O)[C@@H](NC(=O)c4ccccc4)c4ccccc4)C(C)=C1C3(C)C)[C@]1(OC(C)=O)CO[C@@H]1C[C@@H]2O` [PACLITAXEL]: the pIC50 is 9.10 in the assay with BGC-823, 8.20 in the assay with HepG2 and 9.00 with NCI-H460.

Turning to `CC(=O)C[C@@H]1OCc2cc(O)c3c(c21)O[C@]1(C3)[C@H](C)CC[C@H]2C(C)(C)[C@H](O)CC[C@@]21C`, the pIC50 in assay [1] was 4.69 to 4.81; with Influenza A virus, 4.63 to 4.91; with HepG2 it was 4.61.

In the case of `NC(=O)c1ncn([C@@H]2O[C@H](CO)[C@@H](O)[C@H]2O)n1` [RIBAVIRIN], the pIC50 in the assay on Influenza A virus was 8.70.

In the assay on Influenza A virus, `CC(=O)/C=C/c1c(CO)cc(O)c2c1O[C@]1(C2)[C@H](C)CC[C@H]2C(C)(C)[C@H](O)CC[C@@]21C` gave a pIC50 of 4.63 to 4.91.

Consider `CC(=O)O[C@@H]1CC[C@@]2(C)[C@@H](CC[C@@H](C)[C@]23Cc2c(O)cc(CO)c(C=O)c2O3)C1(C)C`, for which the pIC50 in assay [1] was 4.69 to 4.81.

Compound `C=C1CC[C@H]2C(C)(C)[C@H](O)CC[C@]2(C)[C@@]12Cc1c(O)cc(COC(C)=O)c(C=O)c1O2` showed a negative-log IC50 (pIC50) in assay [1] of 4.69 to 4.81.

For the compound `CC(=O)O[C@@H]1CC[C@@]2(C)[C@@H](CC[C@@H](C)[C@]23Cc2c(O)cc4c(c2O3)COC4=O)C1(C)C`, the pIC50 in the assay with Influenza A virus is 4.63 to 4.91.

As for `CC(=O)C[C@H]1OCc2cc(O)c3c(c21)O[C@]1(C3)[C@H](C)CC[C@H]2C(C)(C)[C@H](O)CC[C@@]21C`, in the assay with Influenza A virus, the pIC50 is 4.63 to 4.91.

What is called pIC50 is the IC50 on a negative log10 scale, so that one unit is a factor of ten.
